In ChEMBL document CHEMBL4265975, “Synthesis, biological evaluation and molecular modeling of a novel series of fused 1,2,3-triazoles as potential anti-coronavirus agents” (Bioorg Med Chem Lett, 2018):

How the values were obtained:
Human adenovirus 2 = experiment: Antiviral activity against Human adenovirus 2 infected in human HEL cells assessed as inhibition of virus-induced cytopathic effect after 3 days by microscopic method; format: functional, organism-based; details: Human mastadenovirus C, 72 h
In short: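 HEL cells were infected with adenovirus 2 for 2 h. Residual virus was then removed and the cells were incubated with medium containing graded compound concentrations for 3 days at 37°C. Virus-induced cytopathogenicity was scored microscopically.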

Human coronavirus 229E = experiment: Antiviral activity against Human coronavirus 229E infected in HEL cells assessed as reduction in virus-induced pathogenicity after 3 days by microscopic method; format: functional, organism-based; details: 72 h
[1] = Cytotoxicity against HEL cells assessed as alteration in cell morphology after 3 days by microscopic method; format: cell-based; details: human
In short: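 HEL cells were seeded at 5 x 10^3 cells/well and exposed to graded compound concentrations, up to 100 μM, in parallel with the antiviral assay. Cell morphology was examined by light microscopy. MCC is the minimum concentration causing a microscopically detectable alteration of normal cell morphology.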

[2] = Selectivity index, ratio of MCC for HEL cells to EC50 for Herpes simplex virus 2 strain G infected in HEL cells; format: toxicity, cell-based; details: human, read-out: Selectivity Index
In short: (§1)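 SI is MCC divided by EC50. […] MCC was measured in parallel on HEL cells seeded at 5 x 10^3 cells/well, as the lowest concentration causing microscopically visible alteration of cell morphology. The top concentration tested was 100 µM.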

Human alphaherpesvirus 1 [3] = experiment: Antiviral activity against Herpes simplex virus 1 KOS infected in human HEL cells assessed as inhibition of virus-induced cytopathic effect after 3 days by microscopic method; format: functional, organism-based; details: Human alphaherpesvirus 1, KOS, 72 h
Human alphaherpesvirus 2 = experiment: Antiviral activity against Human herpesvirus 2 strain G infected in human HEL cells assessed as inhibition of virus-induced cytopathic effect after 3 days by microscopic method; format: functional, organism-based; details: Human alphaherpesvirus 2, strain G, 72 h
[4] = Selectivity index, ratio of MCC for HEL cells to EC50 for acyclovir-resistant TK-defecient Herpes simplex virus 1 KOS infected in HEL cells; format: toxicity, cell-based; details: human, read-out: Selectivity Index; in short: as §1
Human alphaherpesvirus 1 [5] = experiment: Antiviral activity against acyclovir-resistant TK-defecient Herpes simplex virus 1 KOS infected in human HEL cells assessed as inhibition of virus-induced cytopathic effect after 3 days by microscopic method; format: functional, organism-based; details: Human alphaherpesvirus 1, KOS, 72 h
[6] = Selectivity index, ratio of MCC for HEL cells to EC50 for Herpes simplex virus 1 KOS infected in HEL cells; format: toxicity, cell-based; details: human, read-out: Selectivity Index; in short: as §1
[7] = Selectivity index, ratio of MCC for HEL cells to EC50 for Human coronavirus 229E infected in HEL cells; format: toxicity, cell-based; details: read-out: Selectivity Index; in short: as §1
Vaccinia virus = experiment: Antiviral activity against Vaccinia virus infected in human HEL cells assessed as inhibition of virus-induced cytopathic effect after 3 days by microscopic method; format: functional, organism-based; details: Orthopoxvirus vaccinia, 72 h
[8] = Selectivity index, ratio of MCC for HEL cells to EC50 for Human adenovirus 2 infected in HEL cells; format: toxicity, cell-based; details: read-out: Selectivity Index; in short: as §1
[9] = Selectivity index, ratio of MCC for HEL cells to EC50 for Vaccinia virus infected in HEL cells; format: toxicity, cell-based; details: human, read-out: Selectivity Index; in short: as §1

Compound	EC50 (Human adenovirus 2) [µM]	EC50 (Human coronavirus 229E) [µM]	MCC at 72 h [1] [µM]	selectivity ratio [2]	EC50 (Human alphaherpesvirus 1 [3]) [µM]	EC50 (Human alphaherpesvirus 2) [µM]	selectivity ratio [4]	EC50 (Human alphaherpesvirus 1 [5]) [µM]	selectivity ratio [6]	selectivity ratio [7]	EC50 (Vaccinia virus) [µM]	selectivity ratio [8]	selectivity ratio [9]
COc1ccc(CCn2nnc3c2CCN(c2ccc(C(F)(F)F)cc2)C3)cc1	> 100	8.9	> 100	> 8	> 100	> 100	> 8	> 100	> 8	> 8	> 100	> 8	> 8
CCCCCCn1nnc2c1CCN(c1ccc(C(F)(F)F)cc1)C2	> 100	> 100	> 100	> 8	> 100	> 100	> 8	> 100	> 8	> 8	> 100	> 8	> 8
Fc1ccc(N2CCc3c(nnn3CC(c3ccccc3)c3ccccc3)C2)cc1	> 100	> 100	≥ 100	> 8	> 100	> 100	> 8	> 100	> 8	> 8	> 100	> 8	> 8
COc1cccc(CCn2nnc3c2CCN(c2ccc(C(F)(F)F)cc2)C3)c1	16	> 100	> 100	> 8	> 100	> 100	> 8	> 100	> 8	> 8	> 100	> 8	> 8
CCOC(=O)C1(Cc2ccccc2)CN(c2ccccc2)Cc2nnn(Cc3ccc(OC)cc3)c21 (stereo unspecified)	> 100	> 100	> 100	> 8	> 100	> 100	> 8	> 100	> 8	> 8	> 100	> 8	> 8
COc1ccccc1CCn1nnc2c1CCN(c1ccc(C(F)(F)F)cc1)C2	> 100	> 100	> 100	> 8	> 100	> 100	> 8	> 100	> 8	> 8	> 100	> 8	> 8
Fc1ccc(Cn2nnc3c2CCN(c2ccc(C(F)(F)F)cc2)C3)cc1	> 100	> 100	100	> 8	> 100	> 100	> 8	> 100	> 8	> 8	> 100	> 8	> 8
CCCCCCn1nnc2c1CCN(c1ccc(F)cc1)C2	> 100	> 100	> 100	> 8	> 100	> 100	> 8	> 100	> 8	> 8	> 100	> 8	> 8
CCOC(=O)C1(Cc2ccccc2)CN(c2ccccc2)Cc2nnn(Cc3ccccc3)c21 (stereo unspecified)	> 100	> 100	≥ 20	> 8	> 100	> 100	> 8	> 100	> 8	> 8	> 100	> 8	> 8
CCCCCCn1nnc2c1CCN(c1ccccc1)C2	> 100	> 100	> 100	> 8	> 100	> 100	> 8	> 100	> 8	> 8	> 100	> 8	> 8
Fc1cccc(Cn2nnc3c2CCN(c2ccc(C(F)(F)F)cc2)C3)c1	> 100	12	100	> 8	> 100	> 100	> 8	> 100	> 8	> 8	> 100	> 8	> 8
CCOC(=O)C1(Cc2ccccc2)CN(c2ccccc2)Cc2nnn(Cc3cc(OC)c(OC)c(OC)c3)c21 (stereo unspecified)	> 100	> 100	≥ 100	> 8	> 100	> 100	> 8	> 100	> 8	> 8	> 100	> 8	> 8
